Reference: BindingDB's records for doi:10.1021/acsmedchemlett.1c00308 (Uniformed Services University of The Health Sciences, 2021)
pIC50: −log10 of the molar value.

Test system: ERG (ERG oncoprotein, ETS transcription factor) in VCaP cells
Assay: Inhibition of ERG in human VCaP cells after 48 hrs by Western blotting analysis
Summary of the method: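 In VCaP prostate cancer cells, ERG and RIOK2 protein levels were measured by Western blot after treatment. IC50 values were derived from the concentration-response of protein inhibition.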

Row | Compound | pIC50
1 | O=S(=O)(O)c1cccc2c(S(=O)(=O)O)cccc12 | < 6.30
2 | Oc1ccc2ccccc2c1/N=N/c1nccs1 [DNDI1417016] | 6.51
